Test results: ChEMBL document CHEMBL1811853, “Design and evaluation of 3-aminopyrazolopyridinone kinase inhibitors inspired by the natural product indirubin” (Bioorg Med Chem, 2011)

Tests used:
[1] = biological target: Glycogen synthase kinase-3 beta (Homo sapiens) (UniProt P49841); test: Inhibition of GSK3B at 30 uM by microfluidic mobility shift assay
Method in brief: (§1)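 Single-concentration screen, singlicate, 30 uM final (diluted from 1 mM DMSO solutions), fluorescently tagged peptide substrate appropriate to each kinase, ATP at apparent Km for each protein. Phosphorylated and unphosphorylated peptides separated electrophoretically; conversion is the phosphorylated peak area over the sum of both peaks. No-inhibitor and no-ATP controls; H89 reference on each plate.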

[2] = biological target: T1, Serine/threonine-protein kinase D2 (Homo sapiens) (UniProt Q9BZL6); test: Inhibition of PKD2 at 30 uM by microfluidic mobility shift assay; method in brief: as §1
T1 sequence (whole entry): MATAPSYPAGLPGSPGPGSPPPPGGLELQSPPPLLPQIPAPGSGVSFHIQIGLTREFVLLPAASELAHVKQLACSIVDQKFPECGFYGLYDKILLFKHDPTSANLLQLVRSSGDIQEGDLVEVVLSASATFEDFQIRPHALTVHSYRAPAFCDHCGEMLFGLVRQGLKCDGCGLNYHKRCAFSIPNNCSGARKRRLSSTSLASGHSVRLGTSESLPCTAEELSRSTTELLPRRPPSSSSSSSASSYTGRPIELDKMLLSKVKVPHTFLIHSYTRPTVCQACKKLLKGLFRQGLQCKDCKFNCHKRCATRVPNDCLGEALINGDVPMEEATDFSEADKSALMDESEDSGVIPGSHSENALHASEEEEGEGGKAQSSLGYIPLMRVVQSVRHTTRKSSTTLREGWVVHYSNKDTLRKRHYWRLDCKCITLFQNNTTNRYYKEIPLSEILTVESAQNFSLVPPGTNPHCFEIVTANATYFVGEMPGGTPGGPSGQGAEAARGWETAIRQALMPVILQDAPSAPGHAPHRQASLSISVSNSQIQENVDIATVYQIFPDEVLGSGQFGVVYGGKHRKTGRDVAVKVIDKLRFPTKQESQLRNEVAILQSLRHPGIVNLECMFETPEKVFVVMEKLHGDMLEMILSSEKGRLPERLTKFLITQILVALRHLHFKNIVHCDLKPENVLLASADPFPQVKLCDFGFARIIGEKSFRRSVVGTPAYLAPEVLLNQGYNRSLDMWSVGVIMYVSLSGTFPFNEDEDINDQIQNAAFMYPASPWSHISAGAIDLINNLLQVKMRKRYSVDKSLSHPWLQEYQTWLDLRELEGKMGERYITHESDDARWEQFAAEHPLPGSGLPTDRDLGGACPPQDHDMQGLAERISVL

[3] = biological target: RAC-alpha serine/threonine-protein kinase (Homo sapiens) (UniProt P31749); test: Inhibition of AKT1 at 30 uM by microfluidic mobility shift assay; method in brief: as §1
RAC-alpha serine/threonine-protein kinase (Homo sapiens), sequence (P31749 whole entry): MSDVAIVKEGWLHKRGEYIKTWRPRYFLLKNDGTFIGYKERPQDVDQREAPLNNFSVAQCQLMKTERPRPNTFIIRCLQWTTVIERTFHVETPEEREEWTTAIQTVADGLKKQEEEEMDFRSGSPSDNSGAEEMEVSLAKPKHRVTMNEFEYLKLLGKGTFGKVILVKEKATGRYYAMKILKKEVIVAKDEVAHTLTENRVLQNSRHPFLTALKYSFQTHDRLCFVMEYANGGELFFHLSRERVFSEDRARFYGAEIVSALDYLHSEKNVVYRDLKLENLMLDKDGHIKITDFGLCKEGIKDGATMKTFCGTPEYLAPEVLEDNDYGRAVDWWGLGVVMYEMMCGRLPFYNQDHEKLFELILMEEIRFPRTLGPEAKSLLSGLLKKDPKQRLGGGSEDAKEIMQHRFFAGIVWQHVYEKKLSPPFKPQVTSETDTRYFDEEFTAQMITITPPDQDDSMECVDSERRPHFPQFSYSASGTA

[4] = biological target: RAC-beta serine/threonine-protein kinase (Homo sapiens) (UniProt P31751); test: Inhibition of AKT2 at 30 uM by microfluidic mobility shift assay; method in brief: as §1
RAC-beta serine/threonine-protein kinase (Homo sapiens), sequence (P31751 whole entry): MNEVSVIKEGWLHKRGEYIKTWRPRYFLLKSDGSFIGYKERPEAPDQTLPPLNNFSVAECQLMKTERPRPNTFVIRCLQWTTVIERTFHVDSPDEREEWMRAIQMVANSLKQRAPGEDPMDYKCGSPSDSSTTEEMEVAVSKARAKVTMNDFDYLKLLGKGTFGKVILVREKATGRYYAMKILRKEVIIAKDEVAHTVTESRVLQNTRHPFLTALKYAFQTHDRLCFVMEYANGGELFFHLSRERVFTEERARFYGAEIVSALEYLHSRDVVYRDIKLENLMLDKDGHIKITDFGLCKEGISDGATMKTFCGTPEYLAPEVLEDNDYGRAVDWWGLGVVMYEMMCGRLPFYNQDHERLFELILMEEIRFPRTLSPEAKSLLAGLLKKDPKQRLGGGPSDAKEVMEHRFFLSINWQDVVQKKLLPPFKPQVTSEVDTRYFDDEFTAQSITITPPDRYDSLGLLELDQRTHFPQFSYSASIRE

[5] = biological target: Mitogen-activated protein kinase 14 (Homo sapiens, UniProt Q16539); test: Inhibition of p38alpha at 30 uM by microfluidic mobility shift assay; method in brief: as §1
[6] = biological target: T2, Protein kinase C zeta type (Homo sapiens) (UniProt Q05513); test: Inhibition of PKCz at 30 uM by microfluidic mobility shift assay; method in brief: as §1
T2 sequence (whole entry): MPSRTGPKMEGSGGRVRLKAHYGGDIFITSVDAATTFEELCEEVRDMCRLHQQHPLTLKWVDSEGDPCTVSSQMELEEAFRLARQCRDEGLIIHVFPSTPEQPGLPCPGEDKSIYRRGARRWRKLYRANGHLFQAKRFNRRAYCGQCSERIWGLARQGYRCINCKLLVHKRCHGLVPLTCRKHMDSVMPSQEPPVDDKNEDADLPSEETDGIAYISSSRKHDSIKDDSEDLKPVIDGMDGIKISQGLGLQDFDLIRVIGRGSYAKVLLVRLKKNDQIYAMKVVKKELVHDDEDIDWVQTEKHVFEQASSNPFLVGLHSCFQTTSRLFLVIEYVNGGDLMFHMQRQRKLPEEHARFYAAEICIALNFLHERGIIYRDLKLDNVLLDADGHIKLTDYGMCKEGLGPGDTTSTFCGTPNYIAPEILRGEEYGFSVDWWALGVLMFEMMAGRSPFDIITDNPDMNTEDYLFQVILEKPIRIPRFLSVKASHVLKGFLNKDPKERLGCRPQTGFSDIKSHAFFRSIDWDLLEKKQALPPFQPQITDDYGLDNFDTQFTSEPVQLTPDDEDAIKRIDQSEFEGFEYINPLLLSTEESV

[7] = biological target: Tyrosine-protein kinase Fyn (Homo sapiens, UniProt P06241); test: Inhibition of FYN at 30 uM by microfluidic mobility shift assay; method in brief: as §1
Tyrosine-protein kinase Fyn, sequence (P06241 2-537 limits assumed): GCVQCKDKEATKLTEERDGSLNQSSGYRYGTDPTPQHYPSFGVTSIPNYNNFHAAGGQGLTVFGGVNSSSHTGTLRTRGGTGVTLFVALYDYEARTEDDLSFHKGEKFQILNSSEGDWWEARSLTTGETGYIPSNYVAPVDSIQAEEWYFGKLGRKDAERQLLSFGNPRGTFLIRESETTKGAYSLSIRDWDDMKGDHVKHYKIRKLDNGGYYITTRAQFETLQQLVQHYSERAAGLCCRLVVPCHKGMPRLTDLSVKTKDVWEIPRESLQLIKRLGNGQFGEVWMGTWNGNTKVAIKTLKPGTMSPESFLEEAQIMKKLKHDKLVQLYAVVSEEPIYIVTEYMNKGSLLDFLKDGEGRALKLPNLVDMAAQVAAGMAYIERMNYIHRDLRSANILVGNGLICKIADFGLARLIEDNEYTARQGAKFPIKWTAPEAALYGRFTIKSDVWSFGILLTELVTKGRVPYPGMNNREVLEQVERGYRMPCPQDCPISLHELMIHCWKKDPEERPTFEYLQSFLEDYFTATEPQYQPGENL

[8] = biological target: Mitogen-activated protein kinase 1 (Homo sapiens) (UniProt P28482); test: Inhibition of ERK2 at 30 uM by microfluidic mobility shift assay; method in brief: as §1
[9] = biological target: Tyrosine-protein kinase ABL1 (Homo sapiens, UniProt P00519); test: Inhibition of ABL at 30 uM by microfluidic mobility shift assay; method in brief: as §1
Tyrosine-protein kinase ABL1, sequence (P00519 whole entry): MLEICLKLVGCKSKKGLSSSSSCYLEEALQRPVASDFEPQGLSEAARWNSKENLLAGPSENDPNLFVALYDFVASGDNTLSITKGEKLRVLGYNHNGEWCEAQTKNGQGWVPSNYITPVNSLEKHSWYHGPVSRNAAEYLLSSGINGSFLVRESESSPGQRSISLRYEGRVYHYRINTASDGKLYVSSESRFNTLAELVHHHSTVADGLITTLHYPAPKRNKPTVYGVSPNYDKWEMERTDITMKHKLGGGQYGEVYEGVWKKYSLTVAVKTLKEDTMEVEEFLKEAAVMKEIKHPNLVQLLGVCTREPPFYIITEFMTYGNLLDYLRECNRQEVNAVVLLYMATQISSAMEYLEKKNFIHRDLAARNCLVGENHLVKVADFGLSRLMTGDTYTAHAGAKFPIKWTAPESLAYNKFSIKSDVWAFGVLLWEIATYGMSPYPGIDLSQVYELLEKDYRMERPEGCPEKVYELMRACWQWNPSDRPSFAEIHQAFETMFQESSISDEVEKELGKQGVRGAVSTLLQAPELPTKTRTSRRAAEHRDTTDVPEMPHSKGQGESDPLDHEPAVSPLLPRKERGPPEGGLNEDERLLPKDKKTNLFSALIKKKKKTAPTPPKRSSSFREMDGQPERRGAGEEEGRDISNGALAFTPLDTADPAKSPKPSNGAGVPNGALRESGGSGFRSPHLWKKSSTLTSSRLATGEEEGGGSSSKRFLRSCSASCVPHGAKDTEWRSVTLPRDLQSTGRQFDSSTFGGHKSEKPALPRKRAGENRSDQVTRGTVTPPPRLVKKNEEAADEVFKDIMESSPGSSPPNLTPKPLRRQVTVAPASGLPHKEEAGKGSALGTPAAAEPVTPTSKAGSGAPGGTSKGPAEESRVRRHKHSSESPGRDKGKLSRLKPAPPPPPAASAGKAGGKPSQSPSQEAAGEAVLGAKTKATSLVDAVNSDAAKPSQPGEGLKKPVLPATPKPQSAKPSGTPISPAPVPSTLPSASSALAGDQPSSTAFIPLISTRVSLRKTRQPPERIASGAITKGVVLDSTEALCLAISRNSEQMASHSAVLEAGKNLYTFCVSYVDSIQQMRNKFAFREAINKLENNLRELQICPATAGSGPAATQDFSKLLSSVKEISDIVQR

[10] = biological target: Ribosomal protein S6 kinase alpha-1 (Homo sapiens) (UniProt Q15418); test: Inhibition of RSK1 at 30 uM by microfluidic mobility shift assay; method in brief: as §1
Ribosomal protein S6 kinase alpha-1 (Homo sapiens), sequence (Q15418 whole entry): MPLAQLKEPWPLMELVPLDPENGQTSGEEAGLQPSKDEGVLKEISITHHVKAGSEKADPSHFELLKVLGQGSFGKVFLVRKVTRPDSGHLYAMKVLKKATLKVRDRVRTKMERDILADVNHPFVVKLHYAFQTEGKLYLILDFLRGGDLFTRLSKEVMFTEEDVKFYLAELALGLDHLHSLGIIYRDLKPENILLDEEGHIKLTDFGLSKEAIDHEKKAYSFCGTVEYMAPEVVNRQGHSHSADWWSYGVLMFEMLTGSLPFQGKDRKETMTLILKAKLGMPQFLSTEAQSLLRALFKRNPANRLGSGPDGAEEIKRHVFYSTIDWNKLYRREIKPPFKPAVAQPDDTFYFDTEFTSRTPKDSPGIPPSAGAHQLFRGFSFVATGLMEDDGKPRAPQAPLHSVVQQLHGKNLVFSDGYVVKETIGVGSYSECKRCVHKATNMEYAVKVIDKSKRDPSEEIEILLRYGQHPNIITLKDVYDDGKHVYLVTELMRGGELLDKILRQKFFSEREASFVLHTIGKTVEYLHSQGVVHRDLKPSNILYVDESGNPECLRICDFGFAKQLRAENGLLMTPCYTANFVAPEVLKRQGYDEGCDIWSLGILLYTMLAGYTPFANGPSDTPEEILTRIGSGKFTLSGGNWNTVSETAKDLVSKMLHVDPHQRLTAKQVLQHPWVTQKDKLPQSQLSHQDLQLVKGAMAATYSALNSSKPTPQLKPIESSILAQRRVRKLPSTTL

[11] = biological target: Ribosomal protein S6 kinase alpha-5 (Homo sapiens) (UniProt O75582); test: Inhibition of MSK1 at 30 uM by microfluidic mobility shift assay; method in brief: as §1
[12] = biological target: Tyrosine-protein kinase Lck (Homo sapiens, UniProt P06239); test: Inhibition of LCK at 30 uM by microfluidic mobility shift assay; method in brief: as §1
Tyrosine-protein kinase Lck, sequence (P06239 2-509 limits assumed): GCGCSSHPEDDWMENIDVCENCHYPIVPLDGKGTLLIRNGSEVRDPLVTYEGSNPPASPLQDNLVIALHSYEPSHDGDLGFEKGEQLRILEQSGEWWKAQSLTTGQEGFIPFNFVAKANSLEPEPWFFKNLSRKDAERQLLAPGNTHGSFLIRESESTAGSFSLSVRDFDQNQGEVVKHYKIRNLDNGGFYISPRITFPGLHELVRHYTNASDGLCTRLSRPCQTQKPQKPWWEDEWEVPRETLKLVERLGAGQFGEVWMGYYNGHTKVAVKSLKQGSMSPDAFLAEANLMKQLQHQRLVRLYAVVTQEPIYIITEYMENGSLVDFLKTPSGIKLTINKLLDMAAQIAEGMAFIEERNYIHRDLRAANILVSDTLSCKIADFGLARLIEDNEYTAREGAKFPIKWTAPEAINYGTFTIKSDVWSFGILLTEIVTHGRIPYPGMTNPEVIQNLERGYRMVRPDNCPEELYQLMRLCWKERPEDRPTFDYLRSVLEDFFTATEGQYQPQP

[13] = biological target: T3, Aurora kinase A (Homo sapiens) (UniProt O14965); test: Inhibition of AurA at 30 uM by microfluidic mobility shift assay; method in brief: as §1
T3 sequence (whole entry): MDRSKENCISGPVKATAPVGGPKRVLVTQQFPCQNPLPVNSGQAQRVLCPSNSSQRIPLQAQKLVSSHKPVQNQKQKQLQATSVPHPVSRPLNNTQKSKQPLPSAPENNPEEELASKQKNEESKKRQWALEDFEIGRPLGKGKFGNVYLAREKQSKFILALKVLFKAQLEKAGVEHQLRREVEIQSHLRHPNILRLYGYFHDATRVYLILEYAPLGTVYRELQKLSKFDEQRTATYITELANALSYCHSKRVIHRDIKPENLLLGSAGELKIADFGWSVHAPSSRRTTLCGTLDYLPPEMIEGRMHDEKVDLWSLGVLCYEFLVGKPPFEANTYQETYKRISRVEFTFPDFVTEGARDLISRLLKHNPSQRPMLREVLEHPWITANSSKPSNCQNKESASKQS

[14] = biological target: Mitogen-activated protein kinase 3 (Homo sapiens) (UniProt P27361); test: Inhibition of ERK1 at 30 uM by microfluidic mobility shift assay; method in brief: as §1
[15] = biological target: MAP kinase-activated protein kinase 2 (Homo sapiens, UniProt P49137); test: Inhibition of MAPKAPK2 at 30 uM by microfluidic mobility shift assay; method in brief: as §1
MAP kinase-activated protein kinase 2, sequence (P49137 whole entry, looked up): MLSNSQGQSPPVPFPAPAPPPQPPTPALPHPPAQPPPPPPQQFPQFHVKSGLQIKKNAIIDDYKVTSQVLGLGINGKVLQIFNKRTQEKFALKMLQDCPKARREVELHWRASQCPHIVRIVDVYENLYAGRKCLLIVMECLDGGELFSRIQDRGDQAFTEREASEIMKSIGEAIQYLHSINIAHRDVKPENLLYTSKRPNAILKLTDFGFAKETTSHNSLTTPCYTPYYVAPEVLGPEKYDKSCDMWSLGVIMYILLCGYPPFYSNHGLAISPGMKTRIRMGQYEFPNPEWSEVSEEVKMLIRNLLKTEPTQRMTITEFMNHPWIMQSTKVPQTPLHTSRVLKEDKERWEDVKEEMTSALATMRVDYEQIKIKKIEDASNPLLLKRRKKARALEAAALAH

Glycogen synthase kinase-3 beta (Homo sapiens), sequence (P49841 whole entry, looked up): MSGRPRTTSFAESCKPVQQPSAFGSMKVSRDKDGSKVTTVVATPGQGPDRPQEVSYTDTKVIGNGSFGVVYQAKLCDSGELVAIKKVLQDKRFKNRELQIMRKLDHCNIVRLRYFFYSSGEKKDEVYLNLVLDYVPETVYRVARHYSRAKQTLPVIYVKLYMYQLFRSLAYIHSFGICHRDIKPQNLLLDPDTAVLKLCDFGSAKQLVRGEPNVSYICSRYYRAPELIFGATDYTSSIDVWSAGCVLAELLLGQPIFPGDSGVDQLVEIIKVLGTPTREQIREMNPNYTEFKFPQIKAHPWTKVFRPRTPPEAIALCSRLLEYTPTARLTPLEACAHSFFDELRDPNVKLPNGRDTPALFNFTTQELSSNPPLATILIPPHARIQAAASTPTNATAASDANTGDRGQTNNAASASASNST

inhibition [1] [%]	inhibition [2] [%]	inhibition [3] [%]	inhibition [4] [%]	inhibition [5] [%]	inhibition [6] [%]	inhibition [7] [%]	inhibition [8] [%]	inhibition [9] [%]	inhibition [10] [%]	inhibition [11] [%]	inhibition [12] [%]	inhibition [13] [%]	inhibition [14] [%]	inhibition [15] [%]	SMILES
14	28	16	0	38	0	88	3	89	4	6	75	10	8	7	COc1ccc(-c2cc3nn(-c4ccccc4)c(N)c3c(=O)[nH]2)cc1
41	15	-1	7	6	-2	62	-3	61	16	39	44	51	9	55	Nc1n[nH]c2cc(-c3ccc(N4CCOCC4)cc3)[nH]c(=O)c12
58	21	13	25	-1	10	20	7	23	18	13	11	31	13	24	COc1ccc(-c2c(C)[nH]c(=O)c3c(N)nn(C)c23)cc1
